The list is not random: actives were taken first. Their share in the collection is about 2.3%.
TRPC6 activator: mouse TRPC6 channel activation; actives 0.13% (n = 310,000); B-score at 10 µM; Q61143; HEK293-TRPC6 membrane potential dye fluorescence; active compounds read high; AID 2550;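 active = B-score of the integrated fluorescence ratio above library mean plus 3 SD, and starting fluorescence ratio within library mean plus 5 SD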;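 also: higher score means more depolarization so channel activation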
Target sequence (Q61143 whole entry, looked up): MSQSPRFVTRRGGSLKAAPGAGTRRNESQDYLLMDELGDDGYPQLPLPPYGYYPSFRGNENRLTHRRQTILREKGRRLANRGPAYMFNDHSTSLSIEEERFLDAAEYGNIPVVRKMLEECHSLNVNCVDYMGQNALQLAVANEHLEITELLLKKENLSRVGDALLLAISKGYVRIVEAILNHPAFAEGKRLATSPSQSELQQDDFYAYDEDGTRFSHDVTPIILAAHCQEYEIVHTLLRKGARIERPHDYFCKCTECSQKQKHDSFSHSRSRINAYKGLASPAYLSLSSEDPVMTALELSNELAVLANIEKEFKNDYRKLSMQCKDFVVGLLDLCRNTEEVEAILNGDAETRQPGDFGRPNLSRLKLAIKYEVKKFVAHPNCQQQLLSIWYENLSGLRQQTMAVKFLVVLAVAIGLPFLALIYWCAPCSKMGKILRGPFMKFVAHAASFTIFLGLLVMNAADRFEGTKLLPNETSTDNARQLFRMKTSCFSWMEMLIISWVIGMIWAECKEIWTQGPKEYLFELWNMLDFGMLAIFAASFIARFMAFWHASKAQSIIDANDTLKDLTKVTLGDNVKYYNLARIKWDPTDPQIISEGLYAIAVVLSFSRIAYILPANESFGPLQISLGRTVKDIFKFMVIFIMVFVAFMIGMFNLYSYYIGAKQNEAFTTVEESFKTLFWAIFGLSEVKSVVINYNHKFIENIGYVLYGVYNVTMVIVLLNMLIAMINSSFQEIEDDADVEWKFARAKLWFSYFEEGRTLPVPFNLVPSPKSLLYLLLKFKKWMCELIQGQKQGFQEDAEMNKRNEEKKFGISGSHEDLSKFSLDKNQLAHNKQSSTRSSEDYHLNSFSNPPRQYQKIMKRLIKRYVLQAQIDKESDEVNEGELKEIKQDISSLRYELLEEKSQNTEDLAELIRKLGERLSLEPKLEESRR
TRPC6 inhibitor: mouse TRPC6 channel inhibition; HEK293-TRPC6, membrane potential dye, ACh-evoked depolarization; active compounds read low; B-score at 10 µM; actives 1.1% (n = 310,000);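 active = B-score under library mean minus 3 SD, initial fluorescence not abnormally high, positive integrated signal ratio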;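 also: B-score derived from integrated fluorescence ratio over the kinetic read; more negative B-score means stronger inhibition of depolarization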
TRPC4 PAM: TRPC4 (mouse) allosteric potentiation; HEK293 TRPC4beta/mu-opioid, DAMGO EC20, Fluo-4 Ca2+ flux; active compounds read high; B-score at 10 µM; actives 0.42% (n = 310,000); AID 2227;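 active = B-score of calcium response area above 5 SD of library B-scores, with initial fluorescence ratio within 5 SD of library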;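 also: B-score of integrated fluorescence ratio over time as area under calcium response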
TRPC4 agonist: opens the mouse TRPC4 cation channel. Q9QUQ5. HEK293 TRPC4beta/mu-opioid, Fluo4 calcium fluorescence; active compounds read high. B-score at 10 µM. actives 0.49% (n = 310,000);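 active = B-score above 5 SD of library B-scores, and initial fluorescence ratio not above library mean plus 5 SD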;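 also: positive B-score marks a calcium rise read as TRPC4 activation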
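Test system: HEK293 cells stably co-expressing mouse TRPC4beta and mu-opioid receptor | Schedule: Fluo4 dye loading 45 min at room temperature, 110 s recording | Measured by: Kinetic Fluo4 calcium fluorescence, 5 s baseline at 1 Hz | Evaluation: B score of integrated ratio | Controls: Buffer (low) and maximal DAMGO (high)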
TRPC4 inh: inhibitors of mouse TRPC4 channel. B-score at 10 µM. actives 0.39% (n = 300,000). HEK293 TRPC4beta/mu-opioid, DAMGO-evoked Fluo4 calcium flux; active compounds read low;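 active = B-score over 3 SD under the library average, no early fluorescence shift, positive overall ratio signal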
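Assay system: HEK293 cells with stable TRPC4beta plus mu-opioid receptor expression; Probe or stimulus: DAMGO in two steps, submaximal then maximal; Dosing: single-point compound dosing; Measured by: Fluo4 calcium-dye fluorescence, kinetic read; Read-out basis: B score from integrated Fluo4 fluorescence ratio.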
* hit, by the source's call; i = inactive.

SMILES | TRPC6 activator | TRPC6 inhibitor | TRPC4 PAM | TRPC4 agonist | TRPC4 inh
CCOC(=O)c1c(NC(=O)COC(=O)Cn2cnc3c2c(=O)n(C)c(=O)n3C)sc(C)c1CC | i | i | i | i | -7*
CC(C)Oc1ccc(C(=O)NCCCNC(=O)c2cccnc2)cc1 | i | i | i | i | i
CCOc1ccc(N=Cc2ccc3ccccc3c2)cc1 | i | i | i | i | i
CN(Cc1ccco1)C(=O)Cn1ncc2c([nH]c3ccccc32)c1=O | i | i | 20* | i | i
CCC1(C)Cc2c(sc(NC(=S)NC(=O)c3ccccc3)c2C#N)CO1 (stereo not given) | i | i | i | i | i
CN(CC(=O)Nc1cccc(F)c1)C(=O)CCc1nc2ccccc2c(=O)[nH]1 | i | i | i | i | i
CC1CC(CN)CC(CO)C1 (stereo not given) | i | i | i | i | i
CC1(C)C(=O)OC(C(=O)c2ccc(C(C)(C)C)cc2)C(C)(C)C1=O (stereo not given) | i | i | 13* | i | i
CCc1ccc2nc3nc(C)cc(C)c3c(N)c2c1 | i | i | i | i | -6*
CCn1c2ccccc2c2cc(NC(=O)CSc3nccc(=O)[nH]3)ccc21 | i | i | i | i | i
Cc1ccc(NC(=S)NC(=O)c2sc3ccccc3c2Cl)c(C(=O)O)c1 | i | i | i | i | -6*
CN(C(=O)CSc1nc(-c2ccc(C(C)(C)C)cc2)c(C#N)c(=O)[nH]1)C1CCCCC1 | i | i | i | i | -6*
Cc1ccc(CN2CCC(n3nccc3NC(=O)CCOc3ccccc3)CC2)cc1C | i | i | i | i | -6*
COc1ccc(Nc2cc(C)c3c(O)cccc3n2)cc1 | i | i | i | i | -5*
COCCOC(=O)c1c(N)n(CCCN2CCOCC2)c2nc3ccccc3nc12 | i | i | i | i | i
CC(=O)N1CC(C)Sc2ccc(S(=O)(=O)NCCc3cccc(C)c3)cc21 (stereo not given) | i | i | i | i | i
CCOC(=O)C1CCN(C(=O)CN2C(=O)c3cccnc3Oc3ccccc32)CC1 | i | i | i | i | i
CCOC(=O)C1CCN(Cc2cnc(NC(=O)OC)s2)CC1 | i | i | i | i | i
Nc1ccc(C(=O)N/N=C/c2cn(Cc3ccccc3F)c3ccccc23)cc1 | i | i | 11* | i | i
Cc1nc(NCC(c2ccccc2)N(C)C)c2c(C)c(C)sc2n1 (stereo not given) | i | i | i | 267* | i
N=C(N)SCc1cn(-c2ccccc2)nc1-c1ccc(Br)cc1 | i | i | i | 71* | i
COc1cc2c(ccc3cc(OC)c(OC)c(O)c32)cc1O | i | i | i | i | i
CCN(CC)CCn1c2ccccc2c2n[nH]c(=S)nc21 | i | i | i | 63* | i
O=C1c2ccccc2C2(c3cc(C(F)(F)F)cc(C(F)(F)F)c3)NCCN12 (stereo not given) | i | i | i | i | -6*
CC(C)CCNC(=O)C1CCC(=O)N1CCc1ccccc1 (stereo not given) | i | i | i | i | i
SMILES | TRPC6 activator | TRPC6 inhibitor | TRPC4 PAM | TRPC4 agonist | TRPC4 inh
COc1ccc(C2C3=C(CC(C)(C)CC3=O)Oc3ncn(CC(C)C)c(=N)c32)cc1 (stereo not given) | i | i | i | i | i
COC(=O)c1ccc(CN2CCCC(C(=O)Nc3ccc(-c4ccn[nH]4)cc3)C2)cc1 (stereo not given) | i | i | i | 50* | i
CC1=CC(C)(C)N2C(=O)C3(SCC(=O)N3c3ccc(O)cc3)c3cc(C)cc1c32 (stereo not given) | i | i | 10* | i | i
CNC[C@H](O)c1cccc(O)c1 | i | i | i | 52* | i
CCOC(=O)C1CCN(C(c2ccccn2)c2c(C)[nH]c3ccccc23)CC1 (stereo not given) | i | -5.8* | i | i | i
C[N+]1(C)CCC(=C2c3ccccc3CC(=O)c3sccc32)CC1 | i | -6.4* | i | i | i
CC(C)c1ccc(-n2c(-c3ccccc3)c[n+]3c2CCc2ccccc2-3)cc1 | i | i | i | i | i
CC(C)(C)c1ccc(-c2nc3cc(N)ccc3o2)cc1 | i | i | 18* | i | i
CN(C)C(CNC(=O)/C=C/c1cccc(Cl)c1)c1ccccc1 (stereo not given) | i | i | i | 199* | i
CCOc1cc(CNCCCN2CCOCC2)cc(Br)c1OCC(=O)Nc1cccc(C(F)(F)F)c1 | i | i | i | i | -6*
Cc1[nH]c2ccccc2c1C(c1ccncc1)N1CCN(c2ccccc2F)CC1 (stereo not given) | i | i | i | i | i
O=C1CCC([N+](=O)[O-])C(c2ccccc2Cl)N1 (stereo not given) | i | i | i | i | i
CC(C)(C)N=C1NN=C(c2cc3ccccc3o2)CS1 | i | i | 11* | i | i
CC(=O)N1c2ccc(S(=O)(=O)N3CCC(C(=O)Nc4ncccc4C)CC3)cc2CC1C (stereo not given) | i | i | i | i | i
Cc1ccc(NC(=O)Nc2cccc([N+](=O)[O-])c2)nc1 | i | i | 19* | i | i
O=[N+]([O-])c1cccc(N(CC(O)CN2CCCC2)S(=O)(=O)c2ccccc2)c1 (stereo not given) | i | i | i | i | -8*
CC(=O)/C(C=Nc1noc(C)c1Br)=C(\C)O | i | i | i | i | i
CCCn1c(-c2ccc(F)cc2)n[nH]c1=S | i | i | i | i | i
Nc1cc(N2CCCCC2)c(Cl)cc1[N+](=O)[O-] | i | i | i | i | i
CCOc1ccccc1C(=O)N(CN1CCCC1=O)c1cccc(Cl)c1 | i | i | i | 46* | i
O=C(COc1ccc([N+](=O)[O-])cc1)NCCC1=CCCCC1 | i | i | i | i | i
CCCn1c(SCC(=O)N2c3ccccc3Sc3ccccc32)nc2c1c(=O)n(C)c(=O)n2C | i | i | 77* | i | i
CCOC(=O)c1c(CSC(=N)N)n(-c2ccccc2)c2cc(Br)c(OC(C)=O)cc12 | i | i | 14* | i | i
CC1c2ccccc2SC(CCCN(C)C)c2ccccc21 (stereo not given) | i | i | i | i | i
CCn1cc(CN2CCCC(CO)(Cc3cccc(Cl)c3)C2)cn1 (stereo not given) | i | i | i | i | -6*
